We go through 32 molecules from ChEMBL document CHEMBL4390681, “Novel allosteric covalent inhibitors of bifunctional Cryptosporidium hominis TS-DHFR from parasitic protozoa identified by virtual screening” (Bioorg Med Chem Lett, 2019).

Data set [1] addresses T1, Bifunctional dihydrofolate reductase-thymidylate synthase (Cryptosporidium hominis) (UniProt A0A0S4TER9).
T1 sequence (whole entry): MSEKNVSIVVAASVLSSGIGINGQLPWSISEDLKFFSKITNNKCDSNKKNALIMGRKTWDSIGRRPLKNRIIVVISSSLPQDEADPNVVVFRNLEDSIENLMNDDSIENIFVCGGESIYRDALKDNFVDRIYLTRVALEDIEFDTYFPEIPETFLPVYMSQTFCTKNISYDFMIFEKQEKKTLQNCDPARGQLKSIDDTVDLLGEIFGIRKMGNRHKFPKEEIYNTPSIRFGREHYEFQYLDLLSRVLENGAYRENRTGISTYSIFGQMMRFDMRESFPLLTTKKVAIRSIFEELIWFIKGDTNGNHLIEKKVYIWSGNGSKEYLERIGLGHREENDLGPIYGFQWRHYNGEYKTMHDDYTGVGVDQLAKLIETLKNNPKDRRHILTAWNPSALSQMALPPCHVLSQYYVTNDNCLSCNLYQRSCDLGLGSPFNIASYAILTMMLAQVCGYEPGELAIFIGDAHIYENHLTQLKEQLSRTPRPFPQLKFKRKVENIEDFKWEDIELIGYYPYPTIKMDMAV
Kind of data set: Inhibition of recombinant Cryptosporidium hominis TS-DHFR expressed in Escherichia coli PA414 assessed as reduction in DHFR steady state activity at 500 uM using [3',5',7,9-3H]-H2folate as substrate preincubated for 10 mins before NADPH addition for 5 mins followed by substrate addition and measured after 5 mins by NADPH based radiometric chemical quench assay relative to control. The method in brief:
(§1)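 Radiometric DHFR steady-state activity assay on recombinant ChTS-DHFR. Compound was incubated with the enzyme for 10 min before the reaction was started. Single-point screen was at 500 µM, and dose-dependence was also assessed. Activity is expressed as percent of control.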

Data set [2] addresses T1, Bifunctional dihydrofolate reductase-thymidylate synthase (Cryptosporidium hominis). Kind of data set: Inhibition of recombinant Cryptosporidium hominis TS-DHFR expressed in Escherichia coli PA414 assessed as decrease in TS activity.
Data set [3] in a line: Solubility of the compound at >500 uM. Format: physicochemical.
Data set [4] concerns the target T1, Bifunctional dihydrofolate reductase-thymidylate synthase (Cryptosporidium hominis). Kind of data set: Mixed noncompetitive inhibition of recombinant Cryptosporidium hominis TS-DHFR expressed in Escherichia coli PA414 assessed as Kobs at 100 uM […] preincubated for 10 mins before NADPH addition for 5 mins followed by substrate addition and measured after 5 mins by Lineweaver-Burk plot analysis (reference value: 1.98 +/- 0.09 /s).

Data set [5] has the same target. Kind of data set: Mixed noncompetitive inhibition of recombinant Cryptosporidium hominis TS-DHFR expressed in Escherichia coli PA414 assessed as Kobs at 250 uM […] preincubated for 10 mins before NADPH addition for 5 mins followed by substrate addition and measured after 5 mins by Lineweaver-Burk plot analysis (reference value: 1.98 +/- 0.09 /s).
Data set [6] has the same target. Kind of data set: Inhibition of recombinant Cryptosporidium hominis TS-DHFR expressed in Escherichia coli PA414 assessed as reduction in DHFR steady state activity using [3',5',7,9-3H]-H2folate as substrate preincubated for 10 mins before NADPH addition for 5 mins followed by substrate addition and measured after 5 mins by NADPH based radiometric chemical quench assay relative to control. The method in brief:
as §1

For data set [7] the target is unchanged. Kind of data set: Inhibition of recombinant Cryptosporidium hominis TS-DHFR expressed in Escherichia coli PA414 assessed as reduction in DHFR steady state activity at 500 uM using [3',5',7,9-3H]-H2folate as substrate preincubated for 1 hr to 72 hrs before NADPH addition for 5 mins followed by substrate addition and measured after 5 mins by NADPH based radiometric chemical quench assay relative to control. To be noted: TDE = time-dependent effect. In a few lines: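 Compound at 500 µM was incubated with ChTS-DHFR for 1 h, 16 h, 48 h or 72 h before the radiometric DHFR reaction was initiated, to follow time-dependent inhibition. The standard assay uses a 10 min incubation.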

In data set [8] the test system is T2, Bifunctional dihydrofolate reductase-thymidylate synthase (Cryptosporidium hominis), A0A0S4TER9 [C44S].
T2 sequence (whole entry): T1 sequence (whole entry) with C44S
Kind of data set: Inhibition of recombinant Cryptosporidium hominis TS-DHFR Cys44Ser mutant expressed in Escherichia coli PA414 assessed as reduction in DHFR steady state activity at 500 uM using [3',5',7,9-3H]-H2folate as substrate preincubated for 16 hrs before NADPH addition for 5 mins followed by substrate addition and measured after 5 mins by NADPH based radiometric chemical quench assay relative to control. The method in brief: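 Wild-type and Cys44Ser mutant ChTS-DHFR, each incubated 16 h with compound before the radiometric DHFR reaction was started. Read-out was percent DHFR activity.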

For data set [9], the target named is T3, Dihydrofolate reductase (Homo sapiens) (UniProt P00374).
T3 sequence (whole entry): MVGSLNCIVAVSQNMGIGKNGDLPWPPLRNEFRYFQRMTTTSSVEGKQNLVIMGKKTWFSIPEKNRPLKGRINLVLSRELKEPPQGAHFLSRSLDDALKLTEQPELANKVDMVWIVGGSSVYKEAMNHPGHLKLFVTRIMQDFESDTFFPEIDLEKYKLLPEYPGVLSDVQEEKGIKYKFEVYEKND
Kind of data set: Inhibition of human DHFR assessed as decrease in DHFR steady state activity at 500 uM using [3',5',7,9-3H]-H2folate as substrate preincubated for 16 hrs before NADPH addition incubated for 5 mins followed by substrate addition and measured after 5 mins by NADPH based radiometric chemical quench assay relative to control. In a few lines:
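Radiometric DHFR steady-state assay with human DHFR. Compound and enzyme were incubated for 16 h before the reaction was started. Percent inhibition was read relative to control.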

Compound in data set [10]: Cc1cc(Br)ccc1NC(=S)Nc1cccc(NC(=O)c2ccccc2O)c1
Kind of data set: Mixed noncompetitive inhibition of recombinant Cryptosporidium hominis TS-DHFR expressed in Escherichia coli PA414 assessed as substrate Kcat at 100 uM using varying levels of [3',5',7,9-3H]-H2folate as substrate preincubated for 10 mins before NADPH addition for 5 mins followed by substrate addition and measured after 5 mins by Lineweaver-Burk plot analysis (reference value: 2.17 +/- 0.04 /s).

Compound in data set [11]: Cc1cc(Br)ccc1NC(=S)Nc1cccc(NC(=O)c2ccccc2O)c1
Kind of data set: Mixed noncompetitive inhibition of recombinant Cryptosporidium hominis TS-DHFR expressed in Escherichia coli PA414 assessed as substrate Kcat at 250 uM using varying levels of [3',5',7,9-3H]-H2folate as substrate preincubated for 10 mins before NADPH addition for 5 mins followed by substrate addition and measured after 5 mins by Lineweaver-Burk plot analysis (reference value: 2.17 +/- 0.04 /s).

Compound in data set [12]: Cc1cc(Br)ccc1NC(=S)Nc1cccc(NC(=O)c2ccccc2O)c1
Kind of data set: Mixed noncompetitive inhibition of recombinant Cryptosporidium hominis TS-DHFR expressed in Escherichia coli PA414 assessed as substrate Km at 100 uM using varying levels of [3',5',7,9-3H]-H2folate as substrate preincubated for 10 mins before NADPH addition for 5 mins followed by substrate addition and measured after 5 mins by Lineweaver-Burk plot analysis (reference value: 1.2 +/- 0.2 uM).

Compound in data set [13]: Cc1cc(Br)ccc1NC(=S)Nc1cccc(NC(=O)c2ccccc2O)c1
Kind of data set: Mixed noncompetitive inhibition of recombinant Cryptosporidium hominis TS-DHFR expressed in Escherichia coli PA414 assessed as substrate Km at 250 uM using varying levels of [3',5',7,9-3H]-H2folate as substrate preincubated for 10 mins before NADPH addition for 5 mins followed by substrate addition and measured after 5 mins by Lineweaver-Burk plot analysis (reference value: 1.2 +/- 0.2 uM).

Residue numbers refer to the chain shown, from its start. Calls of active or inactive are those of the source. No cut-off for these calls is given here.

Broadly, the inhibition is the drop in the measured response relative to a control, in per cent. Consider `Cc1cc(Br)ccc1NC(=S)Nc1cccc(NC(=O)c2ccccc2O)c1`, for which the figures for the inhibition in [1] and in data set [6] were 52.2% and “Dose-dependent effect”, respectively. Moreover, the inhibition result in [2] is “inactive”. The solubility result in data set [3] is given as “Insoluble”. Also, the K turned out to be 1.6 s⁻¹ in [4] and 1.33 s⁻¹ in data set [5].
For the molecule `O=C(Nc1cc(Cl)cc(Cl)c1)c1ccccc1O`, the inhibition in data set [1] came out at 9.8%.
With `COc1ccc(Br)c(OC)c1C(=O)NC(=O)Nc1cc(Cl)cc(Cl)c1`, the inhibition in data set [1] was 7.9%.
As to `O=C(Nc1ccc(Cl)cc1)c1cc(Br)ccc1O`, the inhibition in [1] stood at 11.1%.
On to `CCOC(=O)C(=CNNC(=O)[C@@H]1[C@@H](C(=O)O)[C@H]2C=C[C@@H]1C2)C(=O)OCC`, for which the inhibition in data set [1] is -4.4%.
On to `COc1cc(C(F)(F)F)c(C(N)=O)cn1`, for which the inhibition in data set [1] worked out at 0.29%.
With `Nc1cccc(NC(=O)c2ccccc2O)c1`, the inhibition in data set [1] is -1.3%.
`O=C(Nc1cc(C(F)(F)F)cc(C(F)(F)F)c1)c1cc(Br)ccc1O`: in data set [1], the inhibition is 24.4%.
`O=C(O)C[C@@H]1SC(c2ccc3c(c2)OCO3)=NC1=O`: in data set [1], the inhibition is -0.67%.
`O=C1NC(=S)NC(=O)C1=Cc1c[nH]c2ccccc12`: in data set [1], the inhibition is -1.6%.
Consider `O=C(O)c1nccnc1-c1nc(=O)c2ccccc2[nH]1`, for which the inhibition in data set [1] is -4.4%.
Consider `O=C(Nc1cc(Cl)cc(Cl)c1)c1cc(Br)ccc1O`, for which the inhibition was 49% in [1] and “Dose-dependent effect” in data set [6]. Also, in data set [3], the solubility result is listed as “Insoluble”.
On to `NC(=S)Cc1c(Cl)sc2ccc(Cl)cc12`, for which the inhibition in data set [1] turned out to be 32.6%.
As for `O=C(Nc1ccccc1O)c1ccc(Br)cc1O`, in data set [1], the inhibition was -0.176%.
Still for that read-out and setting: the figure for `CNC(=O)c1ccc(NC(=O)c2ccccc2O)cc1` is 14.7%.
In the case of `Oc1nc2ccccc2nc1O`, the inhibition in [1] was -2.6%.
In the case of `O=C(NCc1cccs1)c1ccc2nccnc2c1`, the inhibition in data set [1] stood at 2%.
For the molecule `O=C(Nc1ccc(F)cc1)c1cc(Br)ccc1O`, the inhibition in data set [1] is 20%.
On to `NCc1ccc(NC(=O)c2ccccc2O)cc1`, for which the inhibition in data set [1] was found to be 1.1%.
`Cc1cc2c(cc1C)N[C@H](C)CC(=O)N2`: the inhibition in data set [1] was -3.8%.
Take `O=C(Nc1cccc(S)c1)c1cc(Br)ccc1O`: the inhibition entry is “Tde” in data set [1] (TDE = time-dependent effect), “Tde” in data set [7] and 95% in data set [9]. Moreover, in data set [8], the inhibition entry is “inactive”.
Regarding `Cc1ccc(C(=O)Nc2cc(Cl)cc(Cl)c2)c(O)c1`, the inhibition is 61% in data set [1] and “Dose-dependent effect” in data set [6]. Further, the solubility result in [3] is “Insoluble”. Moreover, the inhibition entry in data set [8] is “inactive”.
Take `O=c1ccn([C@H]2C[C@H](O)[C@@H](CO)O2)c(=O)[nH]1`: in [1], the inhibition is -5.3%.
For `O=C(Nc1cccc(Cl)c1)c1cc(Cl)ccc1O`, the inhibition was 54% in data set [1] and “Dose-dependent effect” in [6]. Further, the solubility entry in [3] is given as “Insoluble”.
Turning to `CCOC(=O)C1=C(C)NC(C)=C(C(=O)OCC)C1c1ccc2c(c1)OCO2`, in data set [1], the inhibition was -7.9%.
The same measure, in the same setting: the figure for `Nc1cc(NC(=O)c2ccccc2O)ccc1Cl` is -1.3%; for `O=C(NNC(=O)c1ccccc1CO)c1ccc(Cl)c(Cl)c1` it is 21.2%.
`O=C(Nc1ccc(Cl)cc1)c1cc(I)ccc1O`: the inhibition was 47% in data set [1] and “Dose-dependent effect” in [6]. Further, the solubility result in data set [3] is listed as “Insoluble”.
Regarding `O=C(Nc1ccc(Br)cc1)c1ccccc1O`, the inhibition in [1] is 8.8%.
Turning to `CC(=O)C[C@@]1(O)C(=O)Nc2ccc(F)cc21`, in data set [1], the inhibition is -6%.
Consider `O=C(Nc1ccc(F)c(Cl)c1)c1cc(Br)ccc1O`, for which the inhibition in data set [1] is 61%; in data set [6], “Dose-dependent effect”. Moreover, the solubility result in data set [3] is on record as “Insoluble”.

B1: Bifunctional dihydrofolate reductase-thymidylate synthase (Cryptosporidium hominis), A0A0S4TER9 (protein)
chain: T1 sequence (whole entry)
What is called kcat is the maximal rate divided by the concentration of active sites. What is called Km is the concentration of substrate that gives half-maximal velocity. As to B1, the values for the kcat in data set [10] and in [11] were 1.9 s⁻¹ and 1.2 s⁻¹, respectively. In addition, the Km is 1.3 µM in data set [12] and 1.4 µM in data set [13].
